According to ChEMBL document CHEMBL1914406, “Inhibitory effect of novel 5-O-acyl juglones on mammalian DNA polymerase activity, cancer cell growth and inflammatory response” (Bioorg Med Chem, 2011):
The source made the active and inactive calls. The calls are words filed in the database; no cut-off is given here.

Experiments:
[1] = Inhibition of human DNA polymerase epsilon using poly(dA)/oligo(dT)18 (A/T = 2/1) and dTTP as the DNA template-primer and nucleotide substrate after 60 mins
Procedure, shortened: (§1)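 Compound in DMSO, sonicated 30 s. Premixed 0 °C, 10 min with enzyme (0.05 units) in 50 mM Tris-HCl pH 7.5, 1 mM DTT, 50% glycerol, 0.1 mM EDTA, then added to standard reaction mixture. Template-primers: poly(dA)/oligo(dT)18 (2/1) for pols, oligo(dT)18 for TdT, poly(rA)/oligo(dT)18 for HIV-1 RT, with [3H]dTTP. 60 min at 37 °C (Taq 74 °C). Activity relative to no-inhibitor control; mean ± SE of three experiments.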

[2] = biological target: DNA polymerase lambda (Homo sapiens, UniProt Q9UGP5); test: Inhibition of His-tagged human DNA polymerase lambda using poly(dA)/oligo(dT)18 (A/T = 2/1) and dTTP as the DNA template-primer and nucleotide substrate after 60 mins; procedure, shortened: as §1
[3] = Inhibition of Escherichia coli DNA polymerase 1 Klenow fragment using poly(dA)/oligo(dT)18 (A/T = 2/1) and dTTP as the DNA template-primer and nucleotide substrate after 60 mins; procedure, shortened: as §1
[4] = biological target: Inosine-5'-monophosphate dehydrogenase 2 (Mus musculus, UniProt P24547); test: Inhibition of mouse IMP dehydrogenase type 2
Inosine-5'-monophosphate dehydrogenase 2, sequence (P24547 whole entry): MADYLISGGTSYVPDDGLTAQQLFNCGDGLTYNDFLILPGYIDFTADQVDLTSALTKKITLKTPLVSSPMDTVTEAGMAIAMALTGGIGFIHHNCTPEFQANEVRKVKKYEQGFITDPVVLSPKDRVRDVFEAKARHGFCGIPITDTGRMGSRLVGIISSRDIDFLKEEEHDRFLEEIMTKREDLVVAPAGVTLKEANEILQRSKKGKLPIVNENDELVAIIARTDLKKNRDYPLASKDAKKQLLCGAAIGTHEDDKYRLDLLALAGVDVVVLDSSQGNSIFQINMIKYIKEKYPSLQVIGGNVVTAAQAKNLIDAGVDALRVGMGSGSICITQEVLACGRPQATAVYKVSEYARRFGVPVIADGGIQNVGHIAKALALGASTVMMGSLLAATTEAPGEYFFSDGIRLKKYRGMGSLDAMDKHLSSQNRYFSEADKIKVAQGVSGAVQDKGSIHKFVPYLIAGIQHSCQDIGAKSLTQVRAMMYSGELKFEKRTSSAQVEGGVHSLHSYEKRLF
Procedure, shortened: (§2)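 Calf primase of pol α and mouse IMP dehydrogenase type II measured by standard assays per manufacturer's specifications. Activity relative to no-compound control (100%).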

[5] = biological target: T7 RNA polymerase (Enterobacteria phage T7, UniProt P00573); test: Inhibition of T7 RNA polymerase using salmon sperm DNA and [3H]UTP at 25 degree C after 30 mins by liquid scintillation counting; parameters: species or system Escherichia phage T7
T7 RNA polymerase, sequence (P00573 whole entry): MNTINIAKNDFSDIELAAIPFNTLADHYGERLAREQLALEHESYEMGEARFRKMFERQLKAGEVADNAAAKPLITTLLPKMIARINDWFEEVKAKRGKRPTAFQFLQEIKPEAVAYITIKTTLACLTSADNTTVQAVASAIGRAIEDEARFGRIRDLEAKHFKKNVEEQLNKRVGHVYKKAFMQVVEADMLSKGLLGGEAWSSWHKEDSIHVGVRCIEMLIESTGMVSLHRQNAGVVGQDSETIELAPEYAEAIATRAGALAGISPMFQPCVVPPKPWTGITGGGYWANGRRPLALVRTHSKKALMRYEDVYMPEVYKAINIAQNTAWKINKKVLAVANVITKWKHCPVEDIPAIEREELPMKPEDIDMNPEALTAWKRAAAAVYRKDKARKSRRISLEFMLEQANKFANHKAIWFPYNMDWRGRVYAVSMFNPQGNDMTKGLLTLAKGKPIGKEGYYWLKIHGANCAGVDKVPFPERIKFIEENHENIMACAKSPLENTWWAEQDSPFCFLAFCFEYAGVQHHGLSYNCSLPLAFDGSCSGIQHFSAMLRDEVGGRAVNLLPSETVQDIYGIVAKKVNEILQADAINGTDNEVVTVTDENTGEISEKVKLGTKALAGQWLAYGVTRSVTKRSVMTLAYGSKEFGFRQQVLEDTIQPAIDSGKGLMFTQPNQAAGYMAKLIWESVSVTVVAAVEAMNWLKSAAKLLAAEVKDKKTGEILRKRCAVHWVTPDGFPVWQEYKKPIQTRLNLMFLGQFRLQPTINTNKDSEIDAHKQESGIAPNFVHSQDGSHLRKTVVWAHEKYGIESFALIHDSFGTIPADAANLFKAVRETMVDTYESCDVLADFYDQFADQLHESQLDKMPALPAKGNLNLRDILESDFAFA

[6] = biological target: T1, DNA polymerase lambda (Homo sapiens) (UniProt Q9UGP5); test: Inhibition of recombinant His-tagged human DNA polymerase lambda using bovine deoxyribonuclease 1-treated DNA and dNTP as the DNA template-primer and nucleotide substrate at 10 uM after 60 mins
T1 sequence (whole entry): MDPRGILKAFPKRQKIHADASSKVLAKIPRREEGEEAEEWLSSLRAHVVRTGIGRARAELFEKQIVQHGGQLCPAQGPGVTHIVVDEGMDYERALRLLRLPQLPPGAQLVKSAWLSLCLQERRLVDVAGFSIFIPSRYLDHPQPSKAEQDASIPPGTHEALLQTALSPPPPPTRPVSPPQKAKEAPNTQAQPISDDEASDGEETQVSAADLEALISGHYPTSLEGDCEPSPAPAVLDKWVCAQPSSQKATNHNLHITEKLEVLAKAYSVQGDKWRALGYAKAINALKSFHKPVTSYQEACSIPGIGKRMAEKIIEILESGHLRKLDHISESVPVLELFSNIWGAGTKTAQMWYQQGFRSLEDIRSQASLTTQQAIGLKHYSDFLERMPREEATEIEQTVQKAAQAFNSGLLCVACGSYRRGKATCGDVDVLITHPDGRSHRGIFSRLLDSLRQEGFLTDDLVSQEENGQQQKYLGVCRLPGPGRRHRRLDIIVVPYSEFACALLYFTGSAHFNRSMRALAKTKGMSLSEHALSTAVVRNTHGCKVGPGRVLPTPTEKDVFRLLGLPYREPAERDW

[7] = biological target: DNA nucleotidylexotransferase (Bos taurus, UniProt P06526); test: Inhibition of calf thymus TdT using oligo(dT)18 (3'-OH) and dTTP as the DNA template-primer and nucleotide substrate after 60 mins; procedure, shortened: as §1
DNA nucleotidylexotransferase, sequence (P06526 whole entry, the tested form may be a part): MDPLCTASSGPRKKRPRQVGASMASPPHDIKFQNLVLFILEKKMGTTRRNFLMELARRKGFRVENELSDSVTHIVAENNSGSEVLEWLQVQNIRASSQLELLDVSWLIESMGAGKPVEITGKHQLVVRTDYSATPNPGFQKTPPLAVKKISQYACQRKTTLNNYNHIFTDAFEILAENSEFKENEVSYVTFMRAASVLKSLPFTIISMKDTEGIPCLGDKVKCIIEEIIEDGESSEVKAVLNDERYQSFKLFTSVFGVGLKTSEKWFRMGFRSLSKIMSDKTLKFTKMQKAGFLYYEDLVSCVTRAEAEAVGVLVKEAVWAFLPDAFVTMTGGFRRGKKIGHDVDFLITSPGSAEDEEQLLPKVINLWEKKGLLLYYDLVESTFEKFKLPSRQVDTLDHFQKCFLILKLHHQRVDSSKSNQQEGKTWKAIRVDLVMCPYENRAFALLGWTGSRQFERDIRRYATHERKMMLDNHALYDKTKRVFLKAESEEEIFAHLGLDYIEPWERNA

[8] = biological target: DNA polymerase kappa (Homo sapiens, UniProt Q9UBT6); test: Inhibition of C-terminal His6-tagged human DNA polymerase kappa (amino acids 1 to 560) using poly(dA)/oligo(dT)18 (A/T = 2/1) and dTTP as the DNA template-primer and nucleotide substrate after 60 mins; procedure, shortened: as §1
DNA polymerase kappa, sequence (Q9UBT6 whole entry, the tested form may be a part): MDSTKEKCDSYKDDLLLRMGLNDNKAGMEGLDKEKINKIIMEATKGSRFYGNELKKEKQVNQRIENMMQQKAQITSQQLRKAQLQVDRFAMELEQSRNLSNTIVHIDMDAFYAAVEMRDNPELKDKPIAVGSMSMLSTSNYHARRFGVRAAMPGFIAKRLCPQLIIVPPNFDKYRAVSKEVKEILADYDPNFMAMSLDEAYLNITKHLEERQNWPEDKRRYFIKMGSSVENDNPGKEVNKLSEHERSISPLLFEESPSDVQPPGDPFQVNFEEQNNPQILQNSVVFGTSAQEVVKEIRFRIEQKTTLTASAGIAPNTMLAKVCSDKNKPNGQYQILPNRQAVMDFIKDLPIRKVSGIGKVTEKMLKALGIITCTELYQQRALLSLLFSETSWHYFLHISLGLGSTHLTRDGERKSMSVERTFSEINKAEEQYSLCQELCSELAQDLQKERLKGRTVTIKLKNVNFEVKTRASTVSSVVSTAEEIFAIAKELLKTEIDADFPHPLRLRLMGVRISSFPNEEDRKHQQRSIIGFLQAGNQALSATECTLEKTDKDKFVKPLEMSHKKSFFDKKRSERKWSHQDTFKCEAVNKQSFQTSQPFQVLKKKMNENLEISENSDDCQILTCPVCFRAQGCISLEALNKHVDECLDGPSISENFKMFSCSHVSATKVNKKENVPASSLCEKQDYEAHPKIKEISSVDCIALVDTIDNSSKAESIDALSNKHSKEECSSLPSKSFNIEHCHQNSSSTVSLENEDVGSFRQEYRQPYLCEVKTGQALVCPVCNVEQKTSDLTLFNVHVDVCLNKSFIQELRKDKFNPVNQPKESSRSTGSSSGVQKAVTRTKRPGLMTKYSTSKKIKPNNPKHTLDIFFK

[9] = Inhibition of calf primase of DNA polymerase alpha; parameters: species or system Bos taurus; procedure, shortened: as §2
[10] = biological target: Deoxyribonuclease-1 (Bos taurus, UniProt P00639); test: Inhibition of bovine deoxyribonuclease I by agarose gel electrophoresis
Deoxyribonuclease-1, sequence (P00639 whole entry): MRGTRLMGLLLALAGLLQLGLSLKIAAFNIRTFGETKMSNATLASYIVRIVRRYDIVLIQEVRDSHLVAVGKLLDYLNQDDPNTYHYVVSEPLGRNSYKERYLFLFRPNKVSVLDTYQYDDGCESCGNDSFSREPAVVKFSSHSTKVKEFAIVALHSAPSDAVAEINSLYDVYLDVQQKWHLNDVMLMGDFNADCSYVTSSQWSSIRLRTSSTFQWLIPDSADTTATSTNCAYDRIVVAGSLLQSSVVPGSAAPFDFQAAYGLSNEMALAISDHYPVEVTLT

[11] = tested on: Mus musculus; test: Antiinflammatory activity in mouse assessed as inhibition of TPA-induced mouse ear edema at 500 ug/ear administered 30 mins before TPA challenge measured after 7 hrs relative to untreated control; format: functional, organism-based
Procedure, shortened: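 Compound (500 µg) applied to one mouse ear; 30 min later TPA (0.5 µg) applied to both ears. Edema scored after 7 h and expressed as percentage of edema. Mean ± SE, n = 6.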

[12] = biological target: DNA polymerase eta (Homo sapiens, UniProt Q9Y253); test: Inhibition of C-terminal His6-tagged human DNA polymerase eta (amino acids 1 to 511) using poly(dA)/oligo(dT)18 (A/T = 2/1) and dTTP as the DNA template-primer and nucleotide substrate after 60 mins; procedure, shortened: as §1
DNA polymerase eta, sequence (Q9Y253 whole entry, the tested form may be a part): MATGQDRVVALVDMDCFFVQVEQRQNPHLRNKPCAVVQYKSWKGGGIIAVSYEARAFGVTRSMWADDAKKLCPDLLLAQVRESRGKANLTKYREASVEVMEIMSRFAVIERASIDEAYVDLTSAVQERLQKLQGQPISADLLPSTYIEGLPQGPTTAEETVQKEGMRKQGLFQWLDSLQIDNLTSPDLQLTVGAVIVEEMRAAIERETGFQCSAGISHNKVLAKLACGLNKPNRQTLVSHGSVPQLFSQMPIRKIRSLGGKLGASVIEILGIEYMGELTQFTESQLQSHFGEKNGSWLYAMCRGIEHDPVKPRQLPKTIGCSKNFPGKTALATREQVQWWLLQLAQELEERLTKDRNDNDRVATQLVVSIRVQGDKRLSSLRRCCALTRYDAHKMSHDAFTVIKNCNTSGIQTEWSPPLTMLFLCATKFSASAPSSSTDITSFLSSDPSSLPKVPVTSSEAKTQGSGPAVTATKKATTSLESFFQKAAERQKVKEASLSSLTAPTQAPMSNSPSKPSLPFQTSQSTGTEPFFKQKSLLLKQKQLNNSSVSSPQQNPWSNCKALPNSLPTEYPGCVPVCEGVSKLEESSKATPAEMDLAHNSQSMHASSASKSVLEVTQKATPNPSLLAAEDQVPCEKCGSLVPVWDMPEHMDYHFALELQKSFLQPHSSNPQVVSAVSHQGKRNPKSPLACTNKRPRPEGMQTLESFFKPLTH

[13] = species: Bos taurus; test: Inhibition of calf DNA polymerase alpha using bovine deoxyribonuclease 1-treated DNA and dNTP as the DNA template-primer and nucleotide substrate at 10 uM after 60 mins
[14] = Inhibition of histidine-tagged human DNA polymerase gamma using poly(dA)/oligo(dT)18 (A/T = 2/1) and dTTP as the DNA template-primer and nucleotide substrate after 60 mins; procedure, shortened: as §1
[15] = biological target: DNA-directed DNA polymerase (Enterobacteria phage T4, UniProt P04415); test: Inhibition of T4 pol using poly(dA)/oligo(dT)18 (A/T = 2/1) and dTTP as the DNA template-primer and nucleotide substrate after 60 mins; parameters: species or system Tequatrovirus T4; procedure, shortened: as §1
[16] = biological target: Human immunodeficiency virus type 1 reverse transcriptase (Human immunodeficiency virus 1, UniProt Q72547); test: Inhibition of HIV-1 reverse transcriptase using poly(rA)/oligo(dT)18(A/T = 2/1) and dTTP as the DNA template-primer and nucleotide substrate after 60 mins; procedure, shortened: as §1
[17] = Inhibition of rice DNA polymerase lambda using poly(dA)/oligo(dT)18 (A/T = 2/1) and dTTP as the DNA template-primer and nucleotide substrate after 60 mins; parameters: species or system Oryza sativa; procedure, shortened: as §1
[18] = biological target: Polynucleotide kinase (Enterobacteria phage T4, UniProt P06855); test: Inhibition of T4 polynucleotide kinase using 5'-hydroxyl termini of DNA and [gamma-32ATP] after 30 mins by liquid scintillation counting; parameters: species or system Tequatrovirus T4
Polynucleotide kinase, sequence (P06855 whole entry): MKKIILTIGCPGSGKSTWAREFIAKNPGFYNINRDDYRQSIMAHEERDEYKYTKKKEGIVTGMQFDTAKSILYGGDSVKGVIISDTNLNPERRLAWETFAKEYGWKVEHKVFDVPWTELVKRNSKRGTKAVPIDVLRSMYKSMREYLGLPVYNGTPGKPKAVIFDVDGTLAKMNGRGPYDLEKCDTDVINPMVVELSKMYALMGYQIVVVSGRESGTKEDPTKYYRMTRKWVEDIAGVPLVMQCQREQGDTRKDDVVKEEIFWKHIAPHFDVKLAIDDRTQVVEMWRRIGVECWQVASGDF

[19] = species: Homo sapiens; test: Inhibition of histidine-tagged human DNA polymerase gamma using bovine deoxyribonuclease 1-treated DNA and dNTP as the DNA template-primer and nucleotide substrate at 10 uM after 60 mins
[20] = Inhibition of calf DNA polymerase alpha using poly(dA)/oligo(dT)18 (A/T = 2/1) and dTTP as the DNA template-primer and nucleotide substrate after 60 mins; parameters: species or system Bos taurus; procedure, shortened: as §1
[21] = biological target: DNA polymerase iota (Mus musculus, UniProt Q6R3M4); test: Inhibition of C-terminal His6-tagged mouse DNA polymerase iota using poly(dA)/oligo(dT)18 (A/T = 2/1) and dTTP as the DNA template-primer and nucleotide substrate after 60 mins; procedure, shortened: as §1
[22] = biological target: DNA-directed DNA/RNA polymerase mu (Homo sapiens, UniProt Q9NP87); test: Inhibition of His-tagged human DNA polymerase mu using poly(dA)/oligo(dT)18 (A/T = 2/1) and dTTP as the DNA template-primer and nucleotide substrate after 60 mins; procedure, shortened: as §1
DNA-directed DNA/RNA polymerase mu, sequence (Q9NP87 whole entry): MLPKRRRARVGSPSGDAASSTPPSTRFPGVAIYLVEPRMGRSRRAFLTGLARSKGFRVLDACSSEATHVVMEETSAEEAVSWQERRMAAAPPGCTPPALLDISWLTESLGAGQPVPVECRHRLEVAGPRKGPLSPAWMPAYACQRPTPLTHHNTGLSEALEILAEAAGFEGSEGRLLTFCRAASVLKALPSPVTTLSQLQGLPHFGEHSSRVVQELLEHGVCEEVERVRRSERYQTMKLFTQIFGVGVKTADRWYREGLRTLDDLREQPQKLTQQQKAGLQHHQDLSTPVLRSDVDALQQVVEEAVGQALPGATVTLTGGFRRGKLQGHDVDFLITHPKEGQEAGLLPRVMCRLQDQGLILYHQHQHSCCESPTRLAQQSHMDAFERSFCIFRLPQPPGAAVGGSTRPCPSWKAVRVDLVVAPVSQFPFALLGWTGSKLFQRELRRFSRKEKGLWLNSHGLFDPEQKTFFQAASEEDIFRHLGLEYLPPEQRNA

[23] = Inhibition of cauliflower DNA polymerase alpha using poly(dA)/oligo(dT)18 (A/T = 2/1) and dTTP as the DNA template-primer and nucleotide substrate after 60 mins; parameters: species or system Brassica oleracea var. botrytis; procedure, shortened: as §1

Structure (SMILES)	IC50 [1]	IC50 [2]	IC50 [3]	IC50 [4]	IC50 [5]	inhibition [6]	IC50 [7]	IC50 [8]	IC50 [9]	IC50 [10]	Activity [11]	IC50 [12]	inhibition [13]	IC50 [14]	IC50 [15]	IC50 [16]	IC50 [17]	IC50 [18]	inhibition [19]	IC50 [20]	further results
CCCCCCCCCCCC(=O)Oc1cccc2c1C(=O)C=CC2=O	6.6 µM	7 µM	> 100 µM	> 100 µM	> 100 µM	Active	8.4 µM	6.8 µM	> 100 µM	> 100 µM	Active	6.9 µM	Active	6.5 µM	> 100 µM	> 100 µM	> 100 µM	> 100 µM	Active	6.3 µM	IC50 [21]: 7.1 µM; IC50 [22]: 7.9 µM; IC50 [23]: > 100 µM
CCCCCCCC/C=C\CCCCCCCC(=O)Oc1cccc2c1C(=O)C=CC2=O	0.7 µM	10.2 µM	> 100 µM	> 100 µM	> 100 µM	Active	11.9 µM	8.1 µM	> 100 µM	> 100 µM	Active	8.4 µM	Active	0.72 µM	> 100 µM	> 100 µM	> 200 µM	> 100 µM	Active	0.68 µM	IC50 [21]: 8.7 µM; IC50 [22]: 10.8 µM; IC50 [23]: > 200 µM
